# Where two headings read alike, the source gives them in different places.
# Assays:
# WT-IDE [1] = target: T1, WT-IDE (Homo sapiens, UniProt P14735); test: IDE activity in the presence of reducing agents / reversal by DTT; format: biochemical
# T1 sequence (P14735 1-1019): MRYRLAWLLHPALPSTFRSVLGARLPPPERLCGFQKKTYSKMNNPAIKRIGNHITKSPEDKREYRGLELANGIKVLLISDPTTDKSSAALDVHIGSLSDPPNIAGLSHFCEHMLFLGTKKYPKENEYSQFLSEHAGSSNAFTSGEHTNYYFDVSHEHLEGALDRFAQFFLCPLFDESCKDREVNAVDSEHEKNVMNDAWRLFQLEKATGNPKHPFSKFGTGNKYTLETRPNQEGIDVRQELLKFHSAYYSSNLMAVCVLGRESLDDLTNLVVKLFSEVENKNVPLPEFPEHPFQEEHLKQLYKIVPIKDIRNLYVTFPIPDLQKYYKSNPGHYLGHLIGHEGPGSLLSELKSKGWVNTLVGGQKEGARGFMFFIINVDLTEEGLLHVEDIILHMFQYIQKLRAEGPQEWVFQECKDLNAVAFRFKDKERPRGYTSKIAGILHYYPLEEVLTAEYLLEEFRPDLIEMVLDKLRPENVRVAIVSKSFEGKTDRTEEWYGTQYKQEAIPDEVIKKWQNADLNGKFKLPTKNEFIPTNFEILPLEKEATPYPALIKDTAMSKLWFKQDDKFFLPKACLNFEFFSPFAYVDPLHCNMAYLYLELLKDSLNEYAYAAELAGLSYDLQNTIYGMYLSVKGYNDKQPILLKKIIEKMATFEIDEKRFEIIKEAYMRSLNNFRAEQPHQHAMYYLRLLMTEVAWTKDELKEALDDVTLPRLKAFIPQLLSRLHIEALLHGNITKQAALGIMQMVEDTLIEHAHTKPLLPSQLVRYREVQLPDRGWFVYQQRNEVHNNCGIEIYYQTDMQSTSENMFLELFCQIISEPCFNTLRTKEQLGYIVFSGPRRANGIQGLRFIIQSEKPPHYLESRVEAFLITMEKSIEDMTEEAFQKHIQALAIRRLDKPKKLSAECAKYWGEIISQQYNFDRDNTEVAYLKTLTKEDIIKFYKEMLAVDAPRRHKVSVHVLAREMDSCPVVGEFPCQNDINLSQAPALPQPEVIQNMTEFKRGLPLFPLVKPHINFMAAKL
# WT-IDE [2] = target: T1, WT-IDE; test: kinetics of irreversible inhibition; format: biochemical; conditions: WT-IDE 2 nM, FRET1 5 μM; rate constant of irreversible step
# Outline: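 Recombinant WT-IDE (2 nM) and FRET1 substrate (5 μM) were monitored continuously at 3-s intervals, starting immediately after adding inhibitor at several concentrations. Curve fits gave observed rate constants, which were plotted against inhibitor concentration. A hyperbolic fit gave kinhib and KM. LE was taken as ΔG/heavy atoms using KM; SEI as pKM/tPSA/100 Å2.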
# extracellular IDE = target: T2, extracellular IDE (Homo sapiens, UniProt P14735); test: cell-based IDE activity assay; conditions: for activity by hit cutoff criteria: Table 1 screening assays
# T2 sequence (P14735 1-1019): T1 sequence (P14735 1-1019)
# Outline: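 Extracellular IDE secreted by HEK-293 cells, harvested mechanically rather than by trypsin, served as the endogenous enzyme source. Activity was read by fluorescence polarization with fluoresceinated, biotinylated Aß peptide (FAßB) in DTT-free solutions. The primary screen used a nominal compound concentration of 6 μM. Confirmed hits were retested in dose-response format to give apparent IC50.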
# [3] = target: T3, intracellular pools of IDE (Homo sapiens, UniProt P14735); test: intracellular IDE activity after incubation of intact HEK cells; format: cell-based; conditions: 10 μM, 36 h
# T3 sequence (P14735 1-1019): T1 sequence (P14735 1-1019)
# Outline: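 Confluent HEK monolayers were exposed 36 h to 10 μM compound or DMSO vehicle, and conditioned medium was collected. Cells were washed 3× in PBS and held 30 min in hypotonic 50 mM Tris-HCl at 4 °C. They were scraped, extruded 3× through a 30G needle and spun 10,000 × g, 10 min, 4 °C. Supernatant activity was assayed by FAßB degradation without or with 1 mM DTT.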
# WT-IDE [4] = target: T1, WT-IDE; test: test for irreversible inhibition by 100-fold dilution; format: biochemical; conditions: 100 nM IDE with high inhibitor concentration 30 min, then 100-fold dilution
# Outline: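 Recombinant WT-IDE activity was measured with FRET1 substrate in DTT-free solutions under three conditions. (1) 1 nM enzyme with "high" inhibitor concentrations. (2) 1 nM enzyme with 100-fold lower concentrations. (3) 100 nM enzyme preincubated 30 min with "high" concentrations, then diluted 100-fold to 1 nM enzyme and "low" inhibitor before assay. Reversible and irreversible reference inhibitors were run alongside.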
# IDE mutant sC812 = test: inhibition of single-cysteine IDE mutant sC812; format: biochemical, human; conditions: Figure 3B
# [5] = target: T4, recombinant wild-type IDE (WT-IDE) (Homo sapiens, UniProt P14735); test: cell-free IDE activity assay with fluorogenic peptide substrate FRET1; format: biochemical
# T4 sequence (P14735 1-1019): T1 sequence (P14735 1-1019)
# [6] = target: T5, cysteine-free form of IDE (CF-IDE) (Homo sapiens, UniProt P14735, C819S, form not given); test: IDE activity assay with FRET1 using cysteine-free IDE; format: biochemical; conditions: read-out: ki CF-IDE
# T5 sequence (P14735 42-1019 C819S): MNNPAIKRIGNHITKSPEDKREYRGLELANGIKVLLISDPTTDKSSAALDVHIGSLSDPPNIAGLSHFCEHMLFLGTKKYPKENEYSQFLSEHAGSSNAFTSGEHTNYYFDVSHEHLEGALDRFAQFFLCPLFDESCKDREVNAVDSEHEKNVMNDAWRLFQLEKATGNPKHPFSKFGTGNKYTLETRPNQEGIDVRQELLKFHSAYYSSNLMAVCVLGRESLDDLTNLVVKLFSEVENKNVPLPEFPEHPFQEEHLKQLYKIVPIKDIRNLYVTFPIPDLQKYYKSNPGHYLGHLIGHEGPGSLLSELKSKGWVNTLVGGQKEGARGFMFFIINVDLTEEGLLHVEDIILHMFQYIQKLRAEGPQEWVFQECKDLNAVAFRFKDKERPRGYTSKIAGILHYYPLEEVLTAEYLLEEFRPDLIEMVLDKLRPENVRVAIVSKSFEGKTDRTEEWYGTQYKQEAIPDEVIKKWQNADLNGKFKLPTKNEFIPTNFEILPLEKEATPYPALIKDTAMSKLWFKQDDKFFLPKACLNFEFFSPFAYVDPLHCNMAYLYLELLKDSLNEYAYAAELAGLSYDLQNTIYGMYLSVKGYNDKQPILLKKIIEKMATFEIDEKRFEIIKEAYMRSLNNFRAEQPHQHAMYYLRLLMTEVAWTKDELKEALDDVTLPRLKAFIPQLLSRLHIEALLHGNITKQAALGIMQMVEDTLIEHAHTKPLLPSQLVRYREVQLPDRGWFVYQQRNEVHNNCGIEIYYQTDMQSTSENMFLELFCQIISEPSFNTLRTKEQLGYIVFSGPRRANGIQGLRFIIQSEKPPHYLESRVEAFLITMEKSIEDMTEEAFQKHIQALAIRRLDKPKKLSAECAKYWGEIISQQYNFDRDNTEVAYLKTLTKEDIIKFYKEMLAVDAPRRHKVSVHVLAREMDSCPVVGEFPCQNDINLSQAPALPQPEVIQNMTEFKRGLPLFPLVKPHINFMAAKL
# IDE mutant sC819 = test: inhibition of single-cysteine IDE mutant sC819; format: biochemical, human; conditions: Figure 3B
# [7] = read-out: IC50^app cell-based, Table 1, HEK-293 cells, extracellular IDE
# [8] = read-out: IC50^app cell-free, Table 1, WT-IDE, FRET1
smiles,measurement,setting,value
O=c1c2ccccc2sn1-c1cc(S(=O)(=O)N2CCOCC2)ccc1N1CCOCC1 [Compound 1],reversibility of WT-IDE inhibition by treatment with dithiothreitol,"WT-IDE [1]; DTT treatment, Figure 2E",reversible
same,"activity in the presence of excess DTT, ß-mercaptoethanol or reduced glutathione","WT-IDE [1]; excess reducing agent, Supplementary Figure S1A",no activity was detected
same,kinhib,WT-IDE [2],2.05 min⁻¹
same,IC50,extracellular IDE; [7],1400 nM
same,IC50,"extracellular IDE; read-out: IC50^app cell-based, Table 2",1400 nM
same,effect on intracellular pools of IDE after prolonged incubation of intact cells,[3],unaffected
same,reversibility of inhibition in dilution experiments,WT-IDE [4],irreversible
same,inhibition of single-cysteine mutant sC812,IDE mutant sC812,no significant effect
same,IC50,"[5]; read-out: IC50^app against WT-IDE, cell-free",233 nM
same,IC50,[5]; [8],230 nM
same,Ki,[6],8180 nM
same,inhibition of single-cysteine mutant sC819,IDE mutant sC819,strongly inhibited
O=C(O)c1ccccc1NS(=O)(=O)c1cccc(-n2sc3ccccc3c2=O)c1 [Compound 2],IC50,extracellular IDE; [7],2100 nM
same,IC50,[5]; [8],540 nM
Cc1ccc(-n2sc3ccccc3c2=O)cc1S(=O)(=O)N1CCCCC1 [Compound 3],IC50,extracellular IDE; [7],4000 nM
same,IC50,[5]; [8],1030 nM
O=c1c2ccccc2sn1-c1cc(S(=O)(=O)N2CCOCC2)ccc1N1CCCC1 [Compound 4],IC50,extracellular IDE; [7],5600 nM
same,IC50,[5]; [8],1120 nM
CN(C)S(=O)(=O)c1cccc(-n2sc3ccccc3c2=O)c1 [Compound 5],activity by hit cutoff criteria,extracellular IDE,inactive
same,IC50,extracellular IDE; [7],> 10000 nM
O=c1c2ccccc2sn1-c1ccc(S(=O)(=O)N2CCCC2)cc1 [Compound 6],activity by hit cutoff criteria,extracellular IDE,inactive
same,IC50,extracellular IDE; [7],> 10000 nM
same,IC50,[5]; [8],> 10000 nM
O=c1c2cc(F)ccc2sn1-c1ccccc1 [Compound 7],activity by hit cutoff criteria,extracellular IDE,active
same,IC50,extracellular IDE; [7],3900 nM
same,IC50,[5]; [8],1800 nM
"O=c1c2cc(C(F)(F)F)ccc2sn1-c1cc(S(=O)(=O)N2CCOCC2)ccc1N1CCOCC1 [Compound 9, 2-(2-morpholin-4-yl-5-morpholin-4-ylsulfonylphenyl)-5-(trifluoromethyl)-1,2-benzothiazol-3-one]",kinhib,WT-IDE [2],15.3 min⁻¹
same,IC50,extracellular IDE,120 nM
same,IC50,[5],71 nM
same,Ki,[6],7890 nM
"CCN1C(=O)C=CC1=O [NEM, N-ethylmaleimide, reference compound]",reversibility of inhibition in dilution experiments,WT-IDE [4],irreversible
same,inhibition of single-cysteine mutant sC812,IDE mutant sC812,completely inhibited
same,inhibition of single-cysteine mutant sC819,IDE mutant sC819,completely inhibited
